Experiments:
[1] = Unbound plasma concentration in Hartley guinea pig at 60 mg/kg, po measured at 8 hrs; assay type: ADME, organism-based, Cavia porcellus; set-up: dose 60 mg/kg, route oral; details: in vivo
Summary of the method: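 Male Hartley guinea pigs were dosed orally at 30, 60 or 100 mg/kg, with six or eight animals per cohort. The vehicle was either a suspension in 1% CMC/0.5% Tween/5 mM citrate in H₂O or a 40/10/50 PEG/EtOH/H₂O solution, depending on compound. Unbound plasma concentration was sampled at 1–12 h post-dose alongside brain, CSF and CSF Aβ₁₋₄₀.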

Brain = assay: Fraction unbound in Sprague-Dawley rat brain at 60 mg/kg, po measured at 1 hr; assay type: ADME, organism-based; set-up: dose 60 mg/kg, route oral; details: in vivo
Summary of the method: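 Male Sprague–Dawley rats dosed 60 mg/kg po in 1% CMC/0.5% Tween/5 mM citrate in H₂O; plasma, brain and CSF taken at 1, 3, 5, 8 and 12 h; unbound plasma and brain levels and their ratio determined.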

In the case of CN1C(=O)[C@]2(N=C1N)c1cc(-c3cccnc3F)ccc1O[C@H]1CCOC[C@@H]12, the “Cp(f)” value [1] is reported as < 3 nM and the “Drug uptake(free)” value (Brain) is reported as 68 nM.
